Screening results as filed in PubChem.
KCNQ1 act: potentiators or activators of KCNQ1 channel, primary screen, cell-based, thallium flux, high-throughput; actives 0.35% (n = 310,000); CHO-K1 KCNQ1, thallium flux FluxOR fluorescence; stronger effect = higher value; B-score at 10 µM;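 active = fluorescence ratio B-score, a plate-corrected score, at least three library SD, with initial intensity B-score within 5 SD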
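Medium – assay buffer, equal DMSO in all wells · Material – CHO-K1 cell line with stable KCNQ1 potassium channel expression · Signal – kinetic FluxOR thallium fluorescence, 10-s 1-Hz baseline, 110-s post-stimulus read · Compound – single concentration per compound, DMSO matched to controls · Schedule – 37 °C overnight plating, 90-min dark dye load, 20-min compound pretreatment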
KCNK9 inh: KCNK9 potassium channel inhibitors, primary screen, HEK293 cells, thallium flux | Potassium channel subfamily K member 9 (Homo sapiens), Q9NPC2 | FluxOR thallium flux fluorescence; stronger effect = lower value | B-score at 10 µM | actives 1.2% (n = 310,000) | AID 488922, 2010;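 active = ratio B-score over 3 SD below the library mean, with starting fluorescence within 5 SD of its mean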;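 also: negative B-score means less thallium flux so channel inhibition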
KCNK3 inh: human KCNK3 channel inhibitors, primary screen, CHO cells, FluxOR thallium flux, B-score; Potassium channel subfamily K member 3 (Homo sapiens), O14649; AID 602410, 2012; actives 0.84% (n = 340,000); B-score at 10 µM; FluxOR fluorescence; stronger effect = lower value;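 active = B-score under library mean minus 4 SD, starting fluorescence ratio at most library mean plus 5 SD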;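 also: more negative B-score means stronger inhibition of thallium flux through KCNK3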
hERG rescue: hERG rescue from dofetilide block, primary screen, cell-based, CHO-hERG, FluxOR thallium flux, dofetilide IC70; Voltage-gated inwardly rectifying potassium channel KCNH2 (Homo sapiens), Q12809; dofetilide IC70 present; activation (rescue from dofetilide block), less the hit threshold, % at 10 µM; actives 0.51% (n = 310,000); AID 1511, 2009;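 active = activation above the mean of controls blocked by dofetilide plus 5 SD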;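 also: thallium influx through hERG after potassium depolarization seen as dye fluorescence rise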
KCNQ1 inh: inhibitors of human KCNQ1 channel, primary screen, cell-based, thallium flux, high-throughput; Potassium voltage-gated channel subfamily KQT member 1 (Homo sapiens), P51787; CHO-K1 KCNQ1, FluxOR thallium flux fluorescence; stronger effect = higher value; B-score at 10 µM; actives 1.3% (n = 310,000);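 active = compounds whose thallium flux B-score, printed positive for inhibition, exceeds three library SD while starting fluorescence stays within three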;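 also: channel opened by potassium depolarization with thallium stimulus after 20 min compound exposure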
KCNK9 inh conf: KCNK9 potassium channel inhibitors, confirmation, HEK293 cells, thallium flux, duplicate | shares compounds with KCNK9 inh | FluxOR thallium flux fluorescence | inhibition, % at 10 µM | actives 43% (n = 4,900);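 active = thallium signal inhibited by more than 5 SD of the compound-free buffer control wells, on both duplicate plates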
Kir21 sel: mouse Kir2.1 channel inhibition, confirmation, selectivity assay for KCNK9 modulator project, cell-based, HEK293, thallium flux; actives 4% (n = 4,900); AID 492993, 2010; Kir2.1 cells, FluxOR thallium flux fluorescence; inhibition, % at 10 µM; shares compounds with KCNK9 inh;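 active = thallium signal drop more than 5 SD beyond the mean of the no-compound control wells, seen in both duplicate plates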;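 also: signal is fluorescence rise after thallium addition divided by baseline fluorescence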
Target sequence (P35561 whole entry, looked up): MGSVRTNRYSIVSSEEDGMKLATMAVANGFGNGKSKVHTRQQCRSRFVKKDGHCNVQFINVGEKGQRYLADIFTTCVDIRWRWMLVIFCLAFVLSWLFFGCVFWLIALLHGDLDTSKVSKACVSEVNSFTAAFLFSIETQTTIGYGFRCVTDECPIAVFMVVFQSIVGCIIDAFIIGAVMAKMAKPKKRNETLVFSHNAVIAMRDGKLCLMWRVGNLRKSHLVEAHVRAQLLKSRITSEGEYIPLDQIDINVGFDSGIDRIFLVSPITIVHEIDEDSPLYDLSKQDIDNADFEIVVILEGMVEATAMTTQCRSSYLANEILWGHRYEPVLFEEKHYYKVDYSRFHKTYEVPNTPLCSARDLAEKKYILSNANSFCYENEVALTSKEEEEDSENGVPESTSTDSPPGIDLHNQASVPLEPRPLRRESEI
KCNK9 uninduced: thallium flux in non-induced HEK293 cells, confirmation, counter-screen for KCNK9 inhibitor project, cell-based, second counter screen, non-induced KCNK9-HEK293. inhibition, % at 10 µM. FluxOR thallium flux. actives 40% (n = 4,900). shares compounds with KCNK9 inh;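 active = thallium signal drop beyond 5 SD of the untreated control mean, on both duplicate plates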
Hits are given with their value; – = inactive; · = no result given. Sampled rows, rich in hits. Any-hit rate of the full collection: about 3.1%.

SMILES	KCNQ1 act	KCNK9 inh	KCNK3 inh	hERG rescue	KCNQ1 inh	KCNK9 inh conf	Kir21 sel	KCNK9 uninduced
CCOC(=O)CNC(=O)c1ccc(C#CC2(O)CCCCC2)cc1	–	–	–	–	–	·	·	·
CCn1c2ccccc2c2cc(NC(=O)c3cccc(OC)c3)ccc21	–	-11.9	–	–	–	43.0%	–	35.5%
Cc1ccc(-c2noc(CSc3nnc(CCc4ccccc4)n3-c3ccccc3)n2)cc1	–	-10	–	–	–	–	–	36%
COc1cc(CN2CCc3c([nH]c4ccccc34)C2)cc(OC)c1	–	-8.1	–	–	–	39.0%	–	–
O=C(NCc1ccco1)c1ccc2c(c1)N(Cc1ccccc1)CCS2	–	–	–	–	–	·	·	·
CCN(CC(=O)NC(=O)NC1CCCCC1)Cc1ccccc1	–	–	–	–	–	–	–	–
CC(C)Oc1ccc(C(CCN)C2CCCCC2)cc1 (stereo not given)	–	–	–	–	–	·	·	·
O=C(Nc1nnc(-c2ccc3c(c2)CCCC3)o1)c1ccc(Cl)cc1Cl	52	–	–	19	–	–	–	–
Cc1ccc(S(=O)(=O)N(Cc2c(F)cccc2Cl)C(=O)N2CCN(C)CC2)cc1	–	–	–	–	–	·	·	·
CC(O)c1nc2ccccc2n1CC(=O)Nc1ccc(F)cc1Cl (stereo not given)	–	–	–	–	–	·	·	·
N#Cc1c(NC(=S)NC(=O)Cc2cccs2)sc2c1CCCCC2	–	–	–	–	–	·	·	·
N#Cc1nc(COc2ccccc2F)oc1N1CCCCCC1	·	·	–	·	·	·	·	·
COc1ccccc1NC1=C(Cl)C(=O)N(C2CCCCC2)C1=O	–	-8.5	–	–	–	58%	–	29%
COc1ccc(-c2nc(-c3ccccc3)c(-c3cc([N+](=O)[O-])ccc3C)[nH]2)cc1OC	–	-12	–	–	14	54%	–	33%
O=C(c1cc(-c2ccccc2)nn1-c1ccccc1)N1CCN(S(=O)(=O)c2cccc(F)c2)CC1	–	–	–	–	–	·	·	·
CCn1c(=O)c2ccccc2n(CC(=O)NCCC2=CCCCC2)c1=O	–	–	–	–	–	·	·	·
C=C1CC2C(=O)N(Cc3ccccc3)C(C(=O)OCC)(C(=O)OCC)C1N2C(=O)OC(C)(C)C (stereo not given)	–	-11.7	–	–	–	47.0%	–	37.0%
O=C(c1ccccc1)c1nc2ccccc2n(CCCn2c(=O)c(C(=O)c3ccccc3)nc3ccccc32)c1=O	–	–	–	–	–	–	–	–
COC(=O)C(Cc1ccccc1)NC(=O)CNS(=O)(=O)c1ccc(Br)cc1 (stereo not given)	–	–	–	–	–	·	·	·
O=C(Oc1ccc(-c2nnco2)cc1)c1ccco1	–	–	–	–	–	·	·	·
O=C(COC(=O)c1ccc(O)cc1)Nc1cc(C(F)(F)F)ccc1Cl	–	–	–	–	–	·	·	·
NC(=O)CC(NC(=O)c1ccc(Br)cc1)c1ccc(N2CCCCCCC2)c([N+](=O)[O-])c1 (stereo not given)	–	-10	–	–	–	30%	–	42%
CCOC(=O)C1(CCOc2ccccc2)CCN(Cc2ccc(F)c(OC)c2)CC1	–	–	–	–	–	–	–	–
Cc1ccc(C)c(OCC(O)CN2CCC(CN3C(=O)c4cccc5cccc(c45)C3=O)CC2)c1 (stereo not given)	–	–	–	–	–	–	–	–
COc1ccccc1-c1nnc(SC/C(O)=C(\C#N)c2nc3ccccc3[nH]2)n1C1CCCCC1	–	-12	–	–	–	72%	–	–
SMILES	KCNQ1 act	KCNK9 inh	KCNK3 inh	hERG rescue	KCNQ1 inh	KCNK9 inh conf	Kir21 sel	KCNK9 uninduced
COC(=O)c1cc(C(=O)NCc2ccccc2)c(=O)[nH]c1C	–	–	–	–	–	·	·	·
Cc1ccc(-c2ccc(SCC(=O)c3ccccc3)nn2)cc1	–	–	–	–	–	·	·	·
CN(C(=S)Nc1ccc(Oc2ccccc2)cc1)C1CCCCC1	–	–	–	–	–	–	–	–
CNC(=O)c1ccc(NC(=O)CCNC(=O)Nc2ccccc2)cc1	·	·	–	·	·	·	·	·
COc1ccc(OCCNC(=O)Nc2cc(F)c(F)cc2Cl)cc1	–	–	–	–	–	·	·	·
O=c1cc(SCc2ccc(Cl)cc2Cl)nc[nH]1	·	·	–	·	·	·	·	·
CNC(=O)CSc1nnc(-c2ccccn2)n1Cc1ccco1	–	–	–	–	–	·	·	·
CCOc1ccc(N(C)S(=O)(=O)c2cc(-c3cc(C)no3)ccc2C(C)C)cc1	–	-9.5	–	–	–	52%	–	42%
O=C(/C=C/c1ccccc1)N1c2ccccc2Sc2ccc(C(F)(F)F)cc21	–	-9.2	–	–	–	26%	–	36%
O=C(CN1CCN(Cc2ccccc2)CC1)NC(=O)NC1CCCCC1	–	–	–	–	–	·	·	·
CCn1cc(SCC(=O)N2CCc3ccccc32)c2ccccc21	–	–	–	–	–	–	40%	–
O=C(NNC(=S)NCc1ccccc1)c1ccc(Br)o1	–	–	–	–	–	·	·	·
Cc1cccc(CC(=O)OCn2nnc3ccccc3c2=O)c1	–	–	–	–	–	–	–	–
Cc1cc(NC(=O)c2ccc(Cl)cc2)c(C)cc1O	–	–	–	–	–	·	·	·
Cc1ccc(C(c2sc3nc(C)nn3c2O)N2CCN(C(=O)c3ccco3)CC2)cc1 (stereo not given)	–	–	–	–	–	·	·	·
